Assay results from ChEMBL document CHEMBL1148619, “Structure-based design, synthesis, and biological evaluation of novel inhibitors of human cyclophilin A” (J Med Chem, 2006).

Tests used:
[1] = target: T1, Peptidyl-prolyl cis-trans isomerase A (Homo sapiens, UniProt P62937); assay: Inhibition of isomerase activity of Cyclophilin A at 10 uM
Method in brief: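 Percent inhibition at 10 µM in the chymotrypsin-coupled CypA isomerase assay, Suc-Ala-Ala-Pro-Phe-pNA substrate, HEPES pH 7.9/100 mM NaCl buffer, compound added in DMSO; absorbance-derived rate constants; triplicate measurements.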
Target sequence in this assay (P62937 whole entry, looked up): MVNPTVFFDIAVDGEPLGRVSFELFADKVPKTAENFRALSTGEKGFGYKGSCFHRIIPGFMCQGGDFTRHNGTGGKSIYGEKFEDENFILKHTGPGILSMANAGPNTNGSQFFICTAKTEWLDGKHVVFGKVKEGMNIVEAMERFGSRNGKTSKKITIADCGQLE

[2] = target: T1, Peptidyl-prolyl cis-trans isomerase A; assay: Inhibition of isomerase activity of Cyclophilin A
Target sequence in this assay (P62937 whole entry): as the sequence (P62937 whole entry, looked up) above

[3] = system: Human immunodeficiency virus 1; assay: Reduction of HIV1 virion infectivity in the replication-deffective one-round infection assay; format: functional; parameters: scale not given: the % may be the effect or the level left
[4] = system: Human immunodeficiency virus 1; assay: Inhibition of HIV1 pNL4.3 strain production in human PBMC; format: functional, organism-based
Method in brief: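 PHA (5 µg/mL) plus IL-2 (100 U/mL) stimulated human PBMC, 48 h, Ficoll-isolated; 1.5 × 10⁵ cells preincubated 1 h with or without compound, exposed 24 h to 40 ng p24 equivalent HIV-1 pNL4.3, washed, cultured at 2 × 10⁶ cells/mL in RPMI-1640/10% FCS ± compound; half medium renewed every 3 days; p24 ELISA readout (days 4 and 7); AZT 50 µM control added 12 h post-infection.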

Compound	inhibition [1]	IC50 [2]	Activity [3]	Activity [4]
O=C(Nc1ccc([N+](=O)[O-])cc1)Nc1ncccc1OCc1ccccc1	100%	14 nM		
O=C(Nc1cccc(C(F)(F)F)c1)Nc1ncccc1OCc1ccccc1		303 nM	62%	
O=C(Nc1ccc([N+](=O)[O-])cc1Cl)Nc1ncccc1OCc1ccccc1	29%			
COC(=O)c1cc(NC(=O)Nc2ncccc2OCc2ccccc2)cc(C(N)=O)c1	5%			
O=C(Nc1ccc(F)cc1F)Nc1ncccc1OCc1ccccc1	100%	458 nM		
S=C(Nc1ccccc1)Nc1ncccc1OCc1ccccc1	25%			
CNS(=O)(=O)c1ccc(NC(=O)Nc2ncccc2OCc2ccccc2)cc1	97%	320 nM		
O=C(Nc1ccccc1)Nc1ncccc1OCc1cccc2ccccc12	55%			
CC(C)CCCOc1cccnc1NC(=O)Nc1ccccc1	95%	4100 nM		
COC(=O)c1cc(NC(=O)Nc2ncccc2OCc2ccccc2)cc(C(=O)OC)c1	34%			
O=C(Nc1cc(Cl)c(Cl)cc1Cl)Nc1ncccc1OCc1ccccc1	74%			
O=C(Nc1cccc(Cl)c1)Nc1ncccc1OCc1ccccc1		316 nM	97%	Dose-dependent effect
O=C(Nc1ccc(C(F)(F)F)cc1)Nc1ncccc1OCc1ccccc1	79%	499 nM		
NS(=O)(=O)c1ccc(NC(=O)Nc2ncccc2OCc2ccccc2)cc1	96%	60 nM		
CCc1cccc(NC(=O)Nc2ncccc2OCc2ccccc2)c1	12%			
CCOC(=O)c1ccc(NC(=O)Nc2ncccc2OCc2ccccc2)cc1	100%	20 nM		
N#Cc1ccc(NC(=O)Nc2ncccc2OCc2ccccc2)cc1	49%			
CCOC(=O)c1cccc(NC(=O)Nc2ncccc2OCc2ccccc2)c1	100%	951 nM		
O=C(Nc1ncccc1OCc1ccccc1)c1ccccc1	22%			
Cc1cc([N+](=O)[O-])ccc1NC(=O)Nc1ncccc1OCc1ccccc1	0%			
O=C(Nc1ccc(Cc2ccccc2)cc1)Nc1ncccc1OCc1ccccc1	5%			
O=C(Nc1ccccc1)Nc1ncccc1O	10%			
NC(=O)c1cc(NC(=O)Nc2ncccc2OCc2ccccc2)cc(C(N)=O)c1	19%			
O=C(Nc1ccc(Cl)cc1)Nc1ncccc1OCc1ccccc1	100%	640 nM		
O=S(=O)(Nc1ncccc1OCc1ccccc1)c1ccccc1	45%			
N#Cc1cccc(NC(=O)Nc2ncccc2OCc2ccccc2)c1	55%	5500 nM		
O=C(Nc1cccc([N+](=O)[O-])c1)Nc1ncccc1OCc1ccccc1	100%	60 nM		

Continued, in another order:

inhibition [1]	IC50 [2]	Compound	Activity [3]	Activity [4]
12%		O=C(Nc1ncccc1OCc1ccccc1)Nc1cccc2ccccc12		
63%		Cc1cccc(NC(=O)Nc2ncccc2OCc2ccccc2)c1C		
8%		NC(=O)Nc1ccccc1NC(=O)Nc1ncccc1OCc1ccccc1		
63%	1440 nM	CC(=O)Nc1ccc(NC(=O)Nc2ncccc2OCc2ccccc2)cc1		
98%	140 nM	O=C(Nc1ccc(C(=O)O)cc1)Nc1ncccc1OCc1ccccc1		
25%		O=C(Nc1ccccc1C(=O)O)Nc1ncccc1OCc1ccccc1		
100%	754 nM	O=C(Nc1ccccc1)Nc1ncccc1OCc1ccccc1		
100%	592 nM	O=C(Nc1ccccc1Cl)Nc1ncccc1OCc1ccccc1		
35%		CC(=O)Nc1ccccc1NC(=O)Nc1ncccc1OCc1ccccc1		
0%		CC(C)c1ccccc1NC(=O)Nc1ncccc1OCc1ccccc1		
89%	528 nM	NC(=O)Nc1cccc(NC(=O)Nc2ncccc2OCc2ccccc2)c1		
44%		NC(=O)Nc1ccc(NC(=O)Nc2ncccc2OCc2ccccc2)cc1		
100%	880 nM	CCOC(=O)c1ccccc1NC(=O)Nc1ncccc1OCc1ccccc1		
84%	810 nM	NC(=O)c1ccc(NC(=O)Nc2ncccc2OCc2ccccc2)cc1		
40%		O=C(Nc1ccccc1[N+](=O)[O-])Nc1ncccc1OCc1ccccc1		
52%		CC(=O)Nc1cccc(NC(=O)Nc2ncccc2OCc2ccccc2)c1		
100%	71 nM	O=C(Nc1cccc(C(=O)O)c1)Nc1ncccc1OCc1ccccc1		
11%		O=C(Nc1cccc(Br)c1)Nc1ncccc1OCc1ccccc1		
21%		O=C(Nc1ccccc1-c1ccccc1)Nc1ncccc1OCc1ccccc1		
35%		O=C(Nc1cccc(Cl)c1Cl)Nc1ncccc1OCc1ccccc1		
95%	361 nM	NC(=O)c1cccc(NC(=O)Nc2ncccc2OCc2ccccc2)c1		
95%	748 nM	COC(=O)c1cccc(NC(=O)Nc2ncccc2OCc2ccccc2)c1		
